What was measured:
RAW264.7 = assay: Cytotoxicity against mouse RAW264.7 cells assessed as living cells at 7.5 uM by MTT assay; type: cell-based; conditions: raw264.7, 7.5 µM
Outline: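 RAW 264.7 macrophages: MTT viability assay run in parallel with each nitrite (Griess) experiment, same cell line and same compound treatment conditions.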

[1] = target: T1, Protein kinase C iota type (Homo sapiens) (UniProt P41743); assay: Inhibition of PKCiota (unknown origin) at 20 uM
T1 sequence (whole entry): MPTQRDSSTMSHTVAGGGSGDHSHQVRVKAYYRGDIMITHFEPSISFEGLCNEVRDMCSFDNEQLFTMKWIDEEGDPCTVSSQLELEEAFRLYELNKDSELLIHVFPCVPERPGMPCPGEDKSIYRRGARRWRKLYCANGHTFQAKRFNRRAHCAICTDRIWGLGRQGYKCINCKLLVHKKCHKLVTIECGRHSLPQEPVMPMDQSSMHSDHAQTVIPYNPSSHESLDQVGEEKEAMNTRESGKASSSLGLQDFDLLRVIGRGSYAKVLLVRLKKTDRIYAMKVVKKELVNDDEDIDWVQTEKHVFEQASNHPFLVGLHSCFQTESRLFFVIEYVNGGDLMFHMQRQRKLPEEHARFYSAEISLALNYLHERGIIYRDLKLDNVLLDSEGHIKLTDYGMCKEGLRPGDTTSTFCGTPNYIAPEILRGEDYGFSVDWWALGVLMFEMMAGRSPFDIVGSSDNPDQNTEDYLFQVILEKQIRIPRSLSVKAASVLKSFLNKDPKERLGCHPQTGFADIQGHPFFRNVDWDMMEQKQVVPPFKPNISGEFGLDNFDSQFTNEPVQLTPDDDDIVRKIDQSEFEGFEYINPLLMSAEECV
Outline: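 Cell-free radiometric kinase assay with purified recombinant PKCι under conditions similar to the PKCζ assay. Reaction mixtures preincubated 4 min at 37 °C, then phosphorylation started with γ32P-ATP/Mg2+. Mean of at least two experiments.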

[2] = target: T2, Protein kinase C zeta type (Homo sapiens, UniProt Q05513); assay: Inhibition of human PKCzeta assessed as phosphorylation reaction after 4 mins incubation by cell-free assay
T2 sequence (Q05513 whole entry): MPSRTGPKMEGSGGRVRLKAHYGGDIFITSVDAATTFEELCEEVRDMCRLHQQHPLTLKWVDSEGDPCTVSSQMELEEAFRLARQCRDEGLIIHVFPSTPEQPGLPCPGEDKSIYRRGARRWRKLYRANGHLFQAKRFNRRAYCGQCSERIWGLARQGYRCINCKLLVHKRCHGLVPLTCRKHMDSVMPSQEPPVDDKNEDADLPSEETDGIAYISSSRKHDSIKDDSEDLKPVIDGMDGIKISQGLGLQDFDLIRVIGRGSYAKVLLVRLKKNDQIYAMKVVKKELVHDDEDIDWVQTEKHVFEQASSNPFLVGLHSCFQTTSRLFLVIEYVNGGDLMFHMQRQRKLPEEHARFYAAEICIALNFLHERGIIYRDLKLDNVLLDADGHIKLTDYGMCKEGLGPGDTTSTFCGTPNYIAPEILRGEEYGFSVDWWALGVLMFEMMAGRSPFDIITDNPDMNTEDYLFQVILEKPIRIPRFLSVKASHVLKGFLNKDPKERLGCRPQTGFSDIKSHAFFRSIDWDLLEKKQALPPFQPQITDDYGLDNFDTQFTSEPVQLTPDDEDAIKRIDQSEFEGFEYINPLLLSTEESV

[3] = target: T2, Protein kinase C zeta type; assay: Inhibition of PKCzeta in human U937 cells assessed as inhibition of TNFalpha-induced NF-kappaB activation by reporter gene assay; type: cell-based, U-937
[4] = target: T3, Nitric oxide synthase, inducible (Mus musculus) (UniProt P29477); assay: Inhibition of iNOS induction in mouse RAW264.7 cells assessed as NO production at 7.5 uM; type: cell-based
T3 sequence (whole entry): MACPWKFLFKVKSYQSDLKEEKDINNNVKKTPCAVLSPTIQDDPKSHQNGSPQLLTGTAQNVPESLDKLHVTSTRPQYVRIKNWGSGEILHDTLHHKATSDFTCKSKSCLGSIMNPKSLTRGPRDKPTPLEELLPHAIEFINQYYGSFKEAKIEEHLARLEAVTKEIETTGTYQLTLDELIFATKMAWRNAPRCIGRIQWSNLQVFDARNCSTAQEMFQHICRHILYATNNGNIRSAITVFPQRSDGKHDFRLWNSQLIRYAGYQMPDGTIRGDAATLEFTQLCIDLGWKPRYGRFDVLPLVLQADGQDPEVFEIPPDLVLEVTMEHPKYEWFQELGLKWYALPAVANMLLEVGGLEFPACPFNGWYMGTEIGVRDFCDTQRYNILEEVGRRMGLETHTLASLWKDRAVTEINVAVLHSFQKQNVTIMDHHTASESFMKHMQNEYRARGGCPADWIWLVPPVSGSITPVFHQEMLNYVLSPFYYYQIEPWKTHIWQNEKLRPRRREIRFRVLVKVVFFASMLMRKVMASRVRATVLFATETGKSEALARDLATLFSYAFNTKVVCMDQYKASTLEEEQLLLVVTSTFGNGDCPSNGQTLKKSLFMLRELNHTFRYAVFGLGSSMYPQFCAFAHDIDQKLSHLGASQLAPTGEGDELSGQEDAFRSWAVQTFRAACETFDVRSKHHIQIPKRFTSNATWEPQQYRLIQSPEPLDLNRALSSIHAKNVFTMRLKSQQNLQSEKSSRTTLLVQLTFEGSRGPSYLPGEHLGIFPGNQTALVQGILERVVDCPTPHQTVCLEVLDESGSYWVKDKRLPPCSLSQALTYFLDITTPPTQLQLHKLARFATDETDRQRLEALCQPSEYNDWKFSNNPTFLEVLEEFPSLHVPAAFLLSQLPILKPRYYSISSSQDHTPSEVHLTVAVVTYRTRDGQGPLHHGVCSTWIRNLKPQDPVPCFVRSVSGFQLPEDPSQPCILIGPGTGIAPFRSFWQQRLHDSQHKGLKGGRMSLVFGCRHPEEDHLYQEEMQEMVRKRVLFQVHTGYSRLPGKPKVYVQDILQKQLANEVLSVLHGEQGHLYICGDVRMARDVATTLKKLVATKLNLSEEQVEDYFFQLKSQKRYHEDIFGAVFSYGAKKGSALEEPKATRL
Outline: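 RAW 264.7 cells seeded at 8 × 10⁴ per well in DMEM/10% FBS and grown 2 days. Then exposed to LPS with compound or DMSO for 20 h. Supernatant nitrite measured by Griess reaction (sulfanilamide/NED) at 550 nm minus 620 nm background, quantified against a sodium nitrite standard curve. At least four experiments in triplicate.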

| SMILES | inhibition [1] [%] | IC50 [2] [nM] | IC50 [3] [nM] | inhibition [4] [%] | Activity (RAW264.7) |
| --- | --- | --- | --- | --- | --- |
| Oc1ccc(C2CC(c3ccccc3O)=NN2c2ccc(Cl)cc2)cc1O (stereo not given) | 44.1 | < 100 |  |  | Non-toxic |
| Oc1ccc(C2CC(c3ccccc3)=NN2c2ccc(Cl)cc2)cc1 (stereo not given) | 31.6 | 3500 |  |  | Non-toxic |
| Oc1ccccc1C1=NN(c2cccc(Cl)c2)C(c2ccc(O)c(F)c2F)C1 (stereo not given) | 39.2 | 6600 | 1400 |  | Non-toxic |
| Oc1ccc(C2CC(c3cccs3)=NN2c2ccc(Cl)cc2)cc1 (stereo not given) |  |  |  |  | Non-toxic |
| Oc1ccc(C2CC(c3ccc[nH]3)=NN2c2cccc(Cl)c2)cc1 (stereo not given) | 20.3 |  |  |  | Non-toxic |
| CC(C)(C)C1=NN(c2ccc(Cl)cc2Cl)C(c2ccc(O)cc2)C1 (stereo not given) |  |  |  |  | Non-toxic |
| COc1ccccc1C1=NN(c2ccc(Cl)cc2)C(c2ccc(O)cc2)C1 (stereo not given) |  |  |  |  | Non-toxic |
| Oc1ccc(C2CC(c3ccccc3)=NN2c2cccc(Cl)c2)cc1 (stereo not given) | 45.5 | 2100 |  |  | Non-toxic |
| Cc1ccc(N2N=C(C(C)(C)C)CC2c2ccc(O)cc2)cc1 (stereo not given) |  |  |  |  | Non-toxic |
| CCOc1ccccc1C1=NN(c2ccc(Cl)cc2)C(c2ccc(O)cc2)C1 (stereo not given) |  |  |  |  | Non-toxic |
| CC(C)(C)C1=NN(c2ccc(F)cc2F)C(c2ccc(O)cc2)C1 (stereo not given) |  |  |  |  | Non-toxic |
| CC1C(c2ccccc2O)=NN(c2cccc(Cl)c2)C1c1ccc(O)c(F)c1 (stereo not given) | 23.1 |  |  |  | Non-toxic |
| CC(C)(C)C1=NN(c2ccc(O)cc2)C(c2ccc(O)cc2)C1 (stereo not given) |  |  |  |  | Non-toxic |
| COc1cc(/C=C/C(=O)CC(=O)/C=C/c2ccc(O)c(OC)c2)ccc1O [CURCUMIN] |  |  |  | 97 | Non-toxic |
| Oc1ccc(C2CC(c3ccccc3O)=NN2c2cccc(Cl)c2)cc1F (stereo not given) | 25.2 | 2900 |  |  | Non-toxic |
| CC(C)(C)C1=NN(c2ccc(Cl)cc2)C(c2ccc(O)c(F)c2)C1 (stereo not given) | 29.7 | 3800 | 3700 |  | Non-toxic |
| CC(C)(C)C1=NN(c2ccc(O)cc2)C(c2ccc(Cl)cc2)C1 (stereo not given) |  |  |  |  | Non-toxic |
| CC(C)c1ccc(N2N=C(C(C)(C)C)CC2c2ccc(O)cc2)cc1 (stereo not given) |  |  |  |  | Non-toxic |
| Oc1ccc(C2=NN(c3cccc(Cl)c3)C(c3ccc(O)c(F)c3)C2)c(O)c1 (stereo not given) |  | < 100 | 1100 |  | Non-toxic |
| Nc1ccc(C2=NN(c3ccc(Cl)cc3)C(c3ccc(O)cc3)C2)cc1 (stereo not given) | 38.7 | 5400 |  |  | Non-toxic |
| Oc1ccccc1C1=NN(c2cccc(Cl)c2)C(c2cc(F)c(O)c(F)c2)C1 (stereo not given) | 45.2 | 11100 | 2500 |  | Non-toxic |
| Oc1ccc(C2CC(c3cccs3)=NN2c2ccc(C(F)(F)F)cc2)cc1 (stereo not given) | 45.9 | 400 | 2900 | 69 | Non-toxic |
| Oc1ccc(C2CC(c3ccccc3Cl)=NN2c2ccc(Cl)cc2)cc1 (stereo not given) |  |  |  |  | Non-toxic |
| CC(C)(C)C1=NN(c2ccc(C(=O)O)cc2)C(c2ccc(O)cc2)C1 (stereo not given) |  |  |  |  | Non-toxic |
| Oc1ccc(C2CC(c3ccccn3)=NN2c2cccc(Cl)c2)cc1 (stereo not given) | 24.1 | 6200 |  |  | Non-toxic |
| CC(C)(C)C1=NN(c2ccccc2F)C(c2ccc(O)cc2)C1 (stereo not given) |  |  |  |  | Non-toxic |
| CC(C)(C)C1=NN(c2ccc(Cl)cc2)C(c2ccc(C#N)cc2)C1 (stereo not given) |  |  |  |  | Non-toxic |
| CC(C)(C)C1=NN(c2c(Cl)cccc2Cl)C(c2ccc(O)cc2)C1 (stereo not given) |  |  |  |  | Non-toxic |
| Cc1ccc(N2N=C(C(C)(C)C)CC2c2ccc(O)cc2)c(C)c1 (stereo not given) |  |  |  |  | Non-toxic |

Second part, led by results:

| inhibition [1] [%] | IC50 [2] [nM] | IC50 [3] [nM] | inhibition [4] [%] | SMILES | Activity (RAW264.7) |
| --- | --- | --- | --- | --- | --- |
| 17.4 | 5300 | 2000 |  | CC(C)(C)C1=NN(c2ccc(Cl)cc2)C(c2cccc(O)c2)C1 (stereo not given) | Non-toxic |
|  |  |  | 32 | CC(C)(C)C1=NN(c2ccccc2)C(c2ccc(O)cc2)C1 (stereo not given) | Non-toxic |
| 13.9 |  |  |  | Cc1cccc(N2N=C(C(C)(C)C)CC2c2ccc(O)cc2)c1 (stereo not given) | Non-toxic |
|  | 9400 |  |  | CC(C)(C)C1=NN(c2ccc(F)cc2)C(c2ccc(O)cc2)C1 (stereo not given) | Non-toxic |
|  | 8800 |  |  | CC(C)(C)C1=NN(c2ccc(C(F)(F)F)cc2)C(c2ccc(O)cc2)C1 (stereo not given) | Non-toxic |
|  |  |  | 26 | CC(C)(C)C1=NN(c2ccccc2Cl)C(c2ccc(O)cc2)C1 (stereo not given) | Non-toxic |
| 23.7 |  |  |  | CC(C)(C)C1=NN(c2ccc(F)c(F)c2)C(c2ccc(O)cc2)C1 (stereo not given) | Non-toxic |
|  | 11400 |  |  | CC(C)(C)C1=NN(c2ccc(Br)cc2)C(c2ccc(O)cc2)C1 (stereo not given) | Non-toxic |
| 43.5 | 5200 |  |  | CC(C)(C)C1=NN(c2cccc(Cl)c2)C(c2ccc(O)cc2)C1 (stereo not given) | Non-toxic |
| 19.3 | 2200 |  |  | CC(C)(C)C1=NN(c2cccc(F)c2)C(c2ccc(O)cc2)C1 (stereo not given) | Non-toxic |
| 17 | 2700 | 2700 |  | CC(C)(C)C1=NN(c2cccc(C(F)(F)F)c2)C(c2ccc(O)cc2)C1 (stereo not given) | Non-toxic |
| 31.6 | 900 | 1900 |  | CC(C)(C)C1=NN(c2ccc(F)c(Cl)c2)C(c2ccc(O)cc2)C1 (stereo not given) | Non-toxic |
| 7.8 | 700 | 3100 |  | CC(C)(C)C1=NN(c2ccc(F)c(F)c2F)C(c2ccc(O)cc2)C1 (stereo not given) | Non-toxic |

— ChEMBL document CHEMBL3351692, “Discovery and optimization of 1,3,5-trisubstituted pyrazolines as potent and highly selective allosteric inhibitors of protein kinase C-ζ” (J Med Chem, 2014)
